Measured values from different studies.
Compare with care: the assays were run in different laboratories.
Medium: Caco-2

With `CNC(=O)c1ccccc1Nc1cc(Nc2ccc(N3CCOCC3)cc2OC)ncc1C(F)(F)F` the Papp was 18 ×10⁻⁶ cm/s (20 µM; 2 h).
`COc1ccc([C@@H]2CC(=O)c3c(O)cc(O)cc3O2)cc1O` has a Papp B→A of 21.4 ×10⁻⁶ cm/s (100 µg/mL; 2 h).
The Papp of `Cc1cc(-c2ccnc3[nH]cc(F)c23)cc(F)c1[C@@]1(O)[C@H](C)CN(C(=O)CN)C[C@@H]1C` is reported as 5.2 ×10⁻⁶ cm/s (10 µM).
The Papp B→A of `Cc1cc(C)c(CNC(=O)c2cc(Cl)c3c(c2C)O[C@@](C)([C@H]2CC[C@H](N(C)C)CC2)O3)c(=O)[nH]1` is reported as 20.7 ×10⁻⁶ cm/s (1 µM).
`O=C1CCC(N2Cc3cc(C4CCN(Cc5ccccc5)CC4)ccc3C2=O)C(=O)N1` (stereo not shown) has a Papp of 8.1 ×10⁻⁶ cm/s (10 µM; 2 h).
For `COc1ccc(CCC(=O)c2c(O)cc(O[C@@H]3O[C@H](CO)[C@@H](O)[C@H](O)[C@H]3O[C@@H]3O[C@@H](C)[C@H](O)[C@@H](O)[C@H]3O)cc2O)cc1O`, the Papp B→A was 8.96 ×10⁻⁶ cm/s (100 µg/mL; 2 h).
With `O=S1(=O)OC(c2ccc(O)cc2)(c2ccc(O)cc2)c2ccccc21` the Papp was 0.54 ×10⁻⁶ cm/s.
For `O=C(Nc1ccc(OC(F)(F)F)cc1)N[C@H]1CC[C@H](Oc2ccc(C(=O)O)cc2)CC1`, the Papp was 4.76 ×10⁻⁶ cm/s.
The Papp of `Cc1cc(-c2ccnc3[nH]cc(F)c23)cc(F)c1[C@@]1(O)[C@H](C)CN(C2CCS(=O)(=O)CC2)C[C@@H]1C` is reported as 14.8 ×10⁻⁶ cm/s (10 µM).
The Papp B→A of `COc1ccc(-c2cc(=O)c3c(O)cc(O[C@@H]4O[C@H](CO[C@@H]5O[C@@H](C)[C@H](O)[C@@H](O)[C@H]5O)[C@@H](O)[C@H](O)[C@H]4O)cc3o2)cc1O` is reported as 35.1 ×10⁻⁶ cm/s (100 µg/mL; 2 h).
